# In ChEMBL document CHEMBL3526002, “Tissue distribution and identification of radioactivity components at elimination phase after oral administration of [¹⁴C]CS-1036, an α-amylase inhibitor, to rats” (Drug Metab Dispos, 2013):
# Tests used:
# Set-up in all cases: dose 5 mg/kg, dosed compound name [14C]CS-1036, route oral
# Conditions in all cases: in vivo
# [1] = Drug uptake in albino F344/DuCrlCrlj rat mandibular gland at 5 mg/kg, po after 4 hrs by liquid scintillation counting; type: ADME, organism-based
# [2] = tested on: Heart; experiment: Drug uptake in albino F344/DuCrlCrlj rat heart at 5 mg/kg, po after 4 hrs by liquid scintillation counting; type: ADME, organism-based
# [3] = tested on: Blood; experiment: Drug uptake in albino F344/DuCrlCrlj rat blood at 5 mg/kg, po after 8 hrs by liquid scintillation counting; type: ADME, organism-based
# Procedure, shortened: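 Male rats (159–167 g; n = 3) received a single oral dose of [14C]CS-1036 at 5 mg/kg. Blood was drawn from the abdominal aorta at 1, 4, 8, 24, 72, 168 and 336 h. Radioactivity was counted by LSC with external-standard efficiency correction. Results are expressed as ng equivalent/ml from the specific activity and sample volume; mean + S.D.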
# [4] = tested on: Heart; experiment: Drug uptake in albino F344/DuCrlCrlj rat heart at 5 mg/kg, po after 8 hrs by liquid scintillation counting; type: ADME, organism-based
# [5] = tested on: Spleen; experiment: Drug uptake in albino F344/DuCrlCrlj rat spleen at 5 mg/kg, po after 8 hrs by liquid scintillation counting; type: ADME, organism-based
# [6] = Drug uptake in albino F344/DuCrlCrlj rat skeletal muscle at 5 mg/kg, po after 8 hrs by liquid scintillation counting; type: ADME, organism-based, Muscle tissue
# [7] = Drug uptake in albino F344/DuCrlCrlj rat epididymis at 5 mg/kg, po after 8 hrs by liquid scintillation counting; type: ADME, organism-based
# [8] = tested on: Kidney; experiment: Drug uptake in albino F344/DuCrlCrlj rat kidney assessed as ng equivalent of CS-1036 at 5 mg/kg, po after 1 hr by liquid scintillation counting; type: ADME, organism-based
# [9] = Drug uptake in albino F344/DuCrlCrlj rat thyroid gland assessed as ng equivalent of CS-1036 at 5 mg/kg, po after 4 hrs by liquid scintillation counting; type: ADME, organism-based
# [10] = Drug uptake in albino F344/DuCrlCrlj rat trachea assessed as ng equivalent of CS-1036 at 5 mg/kg, po after 4 hrs by liquid scintillation counting; type: ADME, organism-based
# [11] = tested on: Thymus; experiment: Drug uptake in albino F344/DuCrlCrlj rat thymus assessed as ng equivalent of CS-1036 at 5 mg/kg, po after 4 hrs by liquid scintillation counting; type: ADME, organism-based
# [12] = tested on: Heart; experiment: Drug uptake in albino F344/DuCrlCrlj rat heart assessed as ng equivalent of CS-1036 at 5 mg/kg, po after 4 hrs by liquid scintillation counting; type: ADME, organism-based
# [13] = Drug uptake in albino F344/DuCrlCrlj rat eyeball at 5 mg/kg, po after 24 hrs by liquid scintillation counting; type: ADME, organism-based
# [14] = Drug uptake in albino F344/DuCrlCrlj rat trachea at 5 mg/kg, po after 24 hrs by liquid scintillation counting; type: ADME, organism-based
# [15] = tested on: Adrenal gland; experiment: Drug uptake in albino F344/DuCrlCrlj rat adrenal gland at 5 mg/kg, po after 24 hrs by liquid scintillation counting; type: ADME, organism-based
# [16] = Drug uptake in albino F344/DuCrlCrlj rat mandibular gland assessed as ng equivalent of CS-1036 at 5 mg/kg, po after 168 hrs by liquid scintillation counting; type: ADME, organism-based
# [17] = tested on: Adrenal gland; experiment: Drug uptake in albino F344/DuCrlCrlj rat adrenal gland assessed as ng equivalent of CS-1036 at 5 mg/kg, po after 168 hrs by liquid scintillation counting; type: ADME, organism-based
# [18] = tested on: Cerebellum; experiment: Drug uptake in albino F344/DuCrlCrlj rat cerebellum at 5 mg/kg, po after 72 hrs by liquid scintillation counting; type: ADME, organism-based
# [19] = Drug uptake in albino F344/DuCrlCrlj rat eyeball at 5 mg/kg, po after 72 hrs by liquid scintillation counting; type: ADME, organism-based
# [20] = tested on: Liver; experiment: Drug uptake in albino F344/DuCrlCrlj rat liver at 5 mg/kg, po after 72 hrs by liquid scintillation counting; type: ADME, organism-based
# [21] = tested on: Adrenal gland; experiment: Drug uptake in albino F344/DuCrlCrlj rat adrenal gland at 5 mg/kg, po after 72 hrs by liquid scintillation counting; type: ADME, organism-based
# [22] = tested on: Pancreas; experiment: Drug uptake in albino F344/DuCrlCrlj rat pancreas at 5 mg/kg, po after 72 hrs by liquid scintillation counting; type: ADME, organism-based
# [23] = Drug uptake in albino F344/DuCrlCrlj rat fat at 5 mg/kg, po after 72 hrs by liquid scintillation counting; type: ADME, organism-based, Adipose tissue
# Procedure, shortened: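 Male F344/DuCrlCrlj rats (bought at 7 weeks, acclimatized 5–6 days; 159–167 g; n = 3 per time point) received a single oral dose of [14C]CS-1036 at 5 mg/kg. White adipose tissue was collected after abdominal aortic bleeding at 1, 4, 8, 24, 72, 168 or 336 h. Samples were counted by LSC with external-standard efficiency correction. Results were converted to ng equivalents per g from specific activity and sample weight.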
# [24] = tested on: Blood; experiment: Drug uptake in albino F344/DuCrlCrlj rat blood at 5 mg/kg, po after 1 hr by liquid scintillation counting; type: ADME, organism-based
# Procedure, shortened: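 Male F344/DuCrlCrlj rats (159–167 g; n = 3 per time point) received a single oral dose of [14C]CS-1036 at 5 mg/kg. Blood was taken from the abdominal aorta at 1, 4, 8, 24, 72, 168 and 336 h. Radioactivity was counted by LSC with external-standard efficiency correction. Results were converted to ng equivalent of CS-1036/ml using specific activity and sample volume, and reported as mean + S.D.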
# [25] = tested on: Aorta; experiment: Drug uptake in albino F344/DuCrlCrlj rat aorta assessed as ng equivalent of CS-1036 at 5 mg/kg, po after 4 hrs by liquid scintillation counting; type: ADME, organism-based
# [26] = tested on: Zone of skin; experiment: Drug uptake in albino F344/DuCrlCrlj rat skin assessed as ng equivalent of CS-1036 at 5 mg/kg, po after 168 hrs by liquid scintillation counting; type: ADME, organism-based
# [27] = Drug uptake in albino F344/DuCrlCrlj rat eyeball at 5 mg/kg, po after 1 hr by liquid scintillation counting; type: ADME, organism-based
# [28] = tested on: Heart; experiment: Drug uptake in albino F344/DuCrlCrlj rat heart assessed as ng equivalent of CS-1036 at 5 mg/kg, po after 336 hrs by liquid scintillation counting; type: ADME, organism-based
# [29] = tested on: Liver; experiment: Drug uptake in albino F344/DuCrlCrlj rat liver at 5 mg/kg, po after 168 hrs by liquid scintillation counting; type: ADME, organism-based
# [30] = tested on: Pancreas; experiment: Drug uptake in albino F344/DuCrlCrlj rat pancreas at 5 mg/kg, po after 168 hrs by liquid scintillation counting; type: ADME, organism-based
# [31] = tested on: Plasma; experiment: Drug uptake in albino F344/DuCrlCrlj rat plasma at 5 mg/kg, po after 4 hrs by liquid scintillation counting; type: ADME, organism-based
# [32] = tested on: Zone of skin; experiment: Drug uptake in albino F344/DuCrlCrlj rat skin at 5 mg/kg, po after 168 hrs by liquid scintillation counting; type: ADME, organism-based
# [33] = tested on: Large intestine; experiment: Drug uptake in albino F344/DuCrlCrlj rat large intestine at 5 mg/kg, po after 168 hrs by liquid scintillation counting; type: ADME, organism-based
# [34] = tested on: Adrenal gland; experiment: Drug uptake in albino F344/DuCrlCrlj rat adrenal gland at 5 mg/kg, po after 336 hrs by liquid scintillation counting; type: ADME, organism-based
# [35] = Drug uptake in albino F344/DuCrlCrlj rat brown fat assessed as ng equivalent of CS-1036 at 5 mg/kg, po after 24 hrs by liquid scintillation counting; type: ADME, organism-based, Brown adipose tissue
smiles,measurement,setting,value
C[C@H]1O[C@@H](O[C@H]2[C@H](O)[C@@H](O)[C@@H](O[14C@H]3[14C@H](O)[14CH2]N[14C@@H]3[14CH2]O)O[C@@H]2CO)[C@H](O)[C@@H](O)[C@@H]1O,Radiolabel recovery,[1],51.1 ngequiv/g
same,Radiolabel recovery,[2],36 ngequiv/g
same,Radiolabel recovery,[3],22.1 ngequiv/ml
same,Radiolabel recovery,[4],27.2 ngequiv/g
same,Radiolabel recovery,[5],84.8 ngequiv/g
same,Radiolabel recovery,[6],32.2 ngequiv/g
same,Radiolabel recovery,[7],40.8 ngequiv/g
same,Radiolabel recovery,[8],102 ngequiv/g
same,Radiolabel recovery,[9],21.4 ngequiv/g
same,Radiolabel recovery,[10],10.4 ngequiv/g
same,Radiolabel recovery,[11],2.8 ngequiv/g
same,Radiolabel recovery,[12],7 ngequiv/g
same,Radiolabel recovery,[13],17.4 ngequiv/g
same,Radiolabel recovery,[14],43.2 ngequiv/g
same,Radiolabel recovery,[15],81.8 ngequiv/g
same,Radiolabel recovery,[16],7 ngequiv/g
same,Radiolabel recovery,[17],93 ngequiv/g
same,Radiolabel recovery,[18],9.8 ngequiv/g
same,Radiolabel recovery,[19],7.83 ngequiv/g
same,Radiolabel recovery,[20],446 ngequiv/g
same,Radiolabel recovery,[21],99.7 ngequiv/g
same,Radiolabel recovery,[22],186 ngequiv/g
same,Radiolabel recovery,[23],194 ngequiv/g
same,Radiolabel recovery,[24],60.5 ngequiv/ml
same,Radiolabel recovery,[25],13.3 ngequiv/g
same,Radiolabel recovery,[26],23.9 ngequiv/g
same,Radiolabel recovery,[27],17.7 ngequiv/g
same,Radiolabel recovery,[28],3.63 ngequiv/g
same,Radiolabel recovery,[29],14.3 ngequiv/g
same,Radiolabel recovery,[30],79.2 ngequiv/g
same,Radiolabel recovery,[31],60.1 ngequiv/ml
same,Radiolabel recovery,[32],53.3 ngequiv/g
same,Radiolabel recovery,[33],26.4 ngequiv/g
same,Radiolabel recovery,[34],19.5 ngequiv/g
same,Radiolabel recovery,[35],63 ngequiv/g
